Counter-ions that a name gives are not always drawn. Like-named read-outs stand apart in the source and are kept apart here.
Legend:
[1] = tested on: NB12 xenograft tumours; assay: NB12 xenograft tumours in NOD/SCID mice; assay type: in vivo; settings: 14 days
[2] = tested on: NB TICs; assay: Sphere-formation secondary assay, NB TICs; assay type: cell-based, human; settings: for Fold difference in potency (EC50, sphere formation) NB TICs vs SKPs: text and legends
[3] = tested on: NB67 cells; assay: Secondary assay on NB67 TICs; settings: same patient as NB12, 2 years later
[4] = tested on: NB12 xenograft tumours; assay: Sphere formation of cells re-isolated from treated NB12 xenograft tumours; assay type: in vivo, NOD/SCID mice; settings: dissociated tumours, methylcellulose, 10 days; 3 mg/kg IP daily
[5] = tested on: SK-N-AS cells; assay: alamarBlue dose-response assay; assay type: cell-based, human; settings: serial dilutions, alamarBlue day 6, read day 7
[6] = tested on: NB TICs; assay: Apoptosis: nuclear morphology, sub-2n DNA content, cleaved PARP; assay type: cell-based, human; settings: 50 nM rapamycin
Method in brief: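 NB12 cells (40,000) on lysine/laminin-coated chamber slides, treated in duplicate 24 h after plating, then fixed with 4% paraformaldehyde and 0.5 µg/ml Hoechst 33342; nuclei counted in 15 random fields. For DNA content and blots, 200,000 NB TICs per 25 cm2 flask were treated 48 h post-plating. Cells were ethanol-fixed, RNaseA/propidium iodide 1 h 37 °C, flow cytometry. NP-40 lysates were immunoblotted for cleaved PARP.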

[7] = tested on: NB88R2 xenograft tumours; assay: NB88R2 xenograft tumours in NOD/SCID mice; assay type: in vivo; settings: NB88 tumours; 3 mg/kg IP daily, 14 days
[8] = tested on: SMS-KCNR cells; assay: Sphere-formation secondary assay, SMS-KCNR; assay type: cell-based, human; settings: up to doses of 1 µM
[9] = tested on: SH-SY5Y cells; assay: alamarBlue dose-response assay; assay type: cell-based, human; settings: serial dilutions, alamarBlue day 6, read day 7
[10] = tested on: NB12 TICs; assay: Cell viability by trypan blue exclusion; assay type: cell-based, human; settings: 50 nM rapamycin
[11] = tested on: SKPs; assay: Sphere-formation secondary assay, SKPs; assay type: cell-based, human; settings: up to doses of 1 µM
[12] = tested on: p70S6K and S6RP phosphorylation; assay: Immunoblot of mTOR target proteins; assay type: cell-based, human; settings: 50 nM, 1 h
[13] = tested on: NB67 cells

For `CC[C@]1(O)C[C@@H]2CN(CCc3c([nH]c4ccccc34)[C@@](C(=O)OC)(c3cc4c(cc3OC)N(C)[C@H]3[C@@](O)(C(=O)OC)[C@H](OC(C)=O)[C@]5(CC)C=CCN6CC[C@]43[C@@H]65)C2)C1` [Vinblastine sulfate], the “Reduction of tumour weight relative to vehicle-treated controls” value ([1]; 0.25 mg/kg IP daily) was 43.4%, the “Fold difference in potency (EC50, sphere formation) NB TICs vs SKPs” value (“Fold difference in potency” for short) [2] was over 10 fold and the “Cytotoxicity to NB67 cells” value [3] was “not cytotoxic”.
For `CO[C@H]1C[C@@H]2CC[C@@H](C)[C@@](O)(O2)C(=O)C(=O)N2CCCC[C@H]2C(=O)O[C@H]([C@H](C)C[C@@H]2CC[C@@H](O)[C@H](OC)C2)CC(=O)[C@H](C)/C=C(\C)[C@@H](O)[C@@H](OC)C(=O)[C@H](C)C[C@H](C)/C=C/C=C/C=C/1C` [rapamycin], the “Reduction of sphere-forming ability in treated tumours” value [4] was 7.75 fold, the “Reduction of tumour weight relative to vehicle-treated controls” value ([1]; 3 mg/kg IP daily) was 82.6% and the “Sensitivity of SK-N-AS cells, alamarBlue assay” value [5] was “not effective”. For the same compound, the “Apoptosis in NB12 and NB122R cells” value [6] was “induced features of apoptosis”, the “Reduction of tumour weight relative to vehicle-treated controls” value [7] was 74.0% and the “Effect on sphere formation of SMS-KCNR cells” value [8] was “little effect”. For the same compound, the “Sensitivity of SH-SY5Y cells, alamarBlue assay” value [9] was “not effective”, the “Time to decrease of cell viability (trypan blue exclusion)” value [10] was 24 h and the “Effect on sphere formation of SKPs” value [11] was “little effect”. The “Phosphorylation of p70S6K and S6RP” value [12] was “rapidly inhibited”.
In the case of `COc1ccc2c(c[n+](C)c3c4cc5c(cc4ccc23)OCO5)c1OC` [Chelerythrine chloride], the “Selective cytotoxicity for NB TICs (PKC inhibitors)” value ([2]; sphere formation, NB TICs vs SKPs) is reported as “selectively cytotoxic”.
`CO[C@H]1C=C[C@@]23c4cc5c(cc4CN(C[C@@H]2O)[C@H]3C1)OCO5` [Crinamine] was tested, and the “Fold difference in potency” value [2] was over 50 fold.
In the case of `C=C1C(=O)O[C@H]2[C@H]1CC/C(C)=C/CC[C@@]1(C)O[C@@H]21` [Parthenolide], the “Fold difference in potency” value [2] is reported as 3-50 fold.
With `COc1cc2c(c(OC)c1OC)-c1ccc(OC)c(=O)cc1[C@@H](NC(C)=O)CC2` [Colchicine] the “Cytotoxicity to NB67 cells” value [13] was “not cytotoxic”.
`COc1cc([C@@H]2c3cc4c(cc3[C@H](O)[C@H]3COC(=O)[C@H]23)OCO4)cc(OC)c1OC` [Podophyllotoxin] was tested, and the “Cytotoxicity to NB67 cells” value [13] was “not cytotoxic”.
In the case of `CCN(CC)CCCC(C)Nc1c2ccc(Cl)cc2nc2ccc(OC)cc12` (stereo not drawn) [Quinacrine dihydrochloride], the “Fold difference in potency” value [2] is reported as 3-50 fold.
For `COc1cc([C@@H]2c3cc4c(cc3[C@@H](O[C@@H]3O[C@@H]5CO[C@@H](c6cccs6)O[C@H]5[C@H](O)[C@H]3O)[C@H]3COC(=O)[C@H]23)OCO4)cc(OC)c1O` [Teniposide], the “Fold difference in potency” value [2] was over 10 fold.
In the case of `CC[C@]1(O)C[C@H]2CN(CCc3c([nH]c4ccccc34)[C@@](C(=O)OC)(c3cc4c(cc3OC)N(C=O)[C@H]3[C@@](O)(C(=O)OC)[C@H](OC(C)=O)[C@]5(CC)C=CCN6CC[C@]43[C@@H]65)C2)C1` [Vincristine sulfate], the “Cytotoxicity to NB67 cells” value [3] is reported as “not cytotoxic”.

Source: publication PMC3377336 (EMBO Molecular Medicine, 2010)
